Results from ChEMBL document CHEMBL4257459, “Synergistic antifungal effect of cyclized chalcone derivatives and fluconazole against Candida albicans” (2017).
Values after ≈ are worked out from the molar mass of the structure shown.

Key:
[1] = tested on: Candida albicans; assay: Antifungal activity against fluconazole susceptible Candida albicans 004B1 by CLSI protocol based broth microdilution method; format: functional
How it was run: (§1)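 Clinical isolates and control strain subcultured at least twice on TSA, 37 °C, 48 h. MICs by CLSI M27-A3 broth microdilution; compounds dissolved in DMSO to 2000 μg mL–1 stock. Fluconazole positive control, culture, media and DMSO vehicle controls in each run. Duplicate experiments; MIC in μg mL–1.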

[2] = tested on: Candida albicans; assay: Inhibition of ABC efflux pumps in fluconazole resistant Candida albicans A171 assessed as reduction in energy-dependent rhodamine 6G efflux in presence of 0.1 M glucose after 25 mins by fluorescence assay relative to control
How it was run: (§2)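 Cells grown in TSB at 37 °C for 8 h, washed, resuspended in glucose-free PBS at 1 × 10^8 cells. De-energized 45 min with 5 mM deoxyglucose plus 5 mM dinitrophenol. […] Washed, sampled 5–25 min, then 0.1 M glucose added. Absorbance 527 nm, R6G from standard curve.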

[3] = tested on: Candida albicans; assay: Antifungal activity against fluconazole resistant Candida albicans A171 in presence of fluconazole by CLSI protocol based broth microdilution method; format: functional
How it was run: (§3)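 Checkerboard-style combination with fluconazole at a 1 : 1 ratio, over concentrations 2–4 fold below each agent's MIC alone, by CLSI broth microdilution. Fractional inhibitory concentration index calculated and interpreted as synergy (<0.5), additive (0.5–1), indifferent or antagonistic.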

[4] = tested on: Candida albicans; assay: Inhibition of ergosterol biosynthesis in fluconazole resistant Candida albicans A171 at 0.5 to 1 times MIC relative to control; format: functional
How it was run: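 Total sterols quantified by alcoholic KOH extraction in cells grown in 50 ml TSB with compounds at MIC and ½ MIC; untreated and 8 μg mL–1 fluconazole controls. Spectral scan; ergosterol content from A281.5 and A230 absorbances, dilution factor and pellet weight, correcting for 24(28) DHE.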

[5] = tested on: Candida albicans; assay: Inhibition of ABC efflux pumps in fluconazole susceptible Candida albicans 0072gr assessed as reduction in energy-dependent rhodamine 6G efflux in presence of 0.1 M glucose after 25 mins […] relative to control
[6] = tested on: Candida albicans; assay: Inhibition of ABC efflux pumps in fluconazole susceptible Candida albicans 003gr assessed as reduction in energy-dependent rhodamine 6G efflux in presence of 0.1 M glucose after 25 mins […] relative to control
[7] = tested on: Candida albicans; assay: Down regulation of ERG11 gene expression in fluconazole susceptible Candida albicans ATCC 90028 at MIC after 2 hrs by qRT PCR analysis relative to control; format: functional
How it was run: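 Cells exposed to compound at MIC for 2 h; total RNA isolated, cDNA synthesised, ERG11 measured by real-time qPCR with ACT1 as endogenous control. Triplicate independent experiments; mean ± standard deviation.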

[8] = tested on: Candida albicans; assay: Antifungal activity against fluconazole susceptible Candida albicans 003gr by CLSI protocol based broth microdilution method; format: functional; how it was run: as §1
[9] = tested on: Candida albicans; assay: Antifungal activity against Candida albicans ATCC 90028 by CLSI protocol based broth microdilution method; format: functional; how it was run: as §1
[10] = tested on: Candida albicans; assay: Antifungal activity against fluconazole susceptible Candida albicans 004gr in presence of fluconazole by CLSI protocol based broth microdilution method; format: functional
[11] = tested on: Candida albicans; assay: Antifungal activity against fluconazole resistant Candida albicans 167-1 in presence of fluconazole by CLSI protocol based broth microdilution method; format: functional; how it was run: as §3
[12] = tested on: Candida albicans; assay: Antifungal activity against fluconazole susceptible Candida albicans 0072gr by CLSI protocol based broth microdilution method; format: functional; how it was run: as §1
[13] = tested on: Candida albicans; assay: Antifungal activity against fluconazole resistant Candida albicans 167-2 in presence of fluconazole by CLSI protocol based broth microdilution method; format: functional; how it was run: as §3
[14] = tested on: Candida albicans; assay: Inhibition of ABC efflux pumps in fluconazole resistant Candida albicans 167-1 assessed as reduction in energy-dependent rhodamine 6G efflux in presence of 0.1 M glucose after 25 mins […] relative to control
[15] = tested on: Candida albicans; assay: Antifungal activity against fluconazole susceptible Candida albicans 0072gr in presence of fluconazole by CLSI protocol based broth microdilution method; format: functional
[16] = tested on: Candida albicans; assay: Antifungal activity against fluconazole susceptible Candida albicans 0079gr in presence of fluconazole by CLSI protocol based broth microdilution method; format: functional
[17] = tested on: Candida albicans; assay: Inhibition of ABC efflux pumps in fluconazole resistant Candida albicans 167-2 assessed as reduction in energy-dependent rhodamine 6G efflux in presence of 0.1 M glucose after 25 mins […] relative to control
[18] = tested on: Candida albicans; assay: Inhibition of ergosterol biosynthesis in fluconazole susceptible Candida albicans ATCC 90028 at 0.5 to 1 times MIC relative to control; format: functional
How it was run: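 ATCC90028 grown in 50 ml TSB with MIC and ½ MIC of compound; untreated and 8 μg mL–1 fluconazole controls. Sterols extracted by alcoholic KOH method and spectrophotometrically scanned; ergosterol % calculated from A281.5 and A230 (E values 290 and 518) with dilution factor, per pellet weight.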

[19] = tested on: Candida albicans; assay: Antifungal activity against fluconazole susceptible Candida albicans 002B1 by CLSI protocol based broth microdilution method; format: functional; how it was run: as §1
[20] = tested on: Candida albicans; assay: Antifungal activity against fluconazole resistant Candida albicans 167-1 by CLSI protocol based broth microdilution method; format: functional
How it was run: (§4)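 Broth microdilution per CLSI M27-A3 against clinical C. albicans isolates. Strains sub-cultured at least twice on Tryptone Soya Agar, 37 °C, 48 h. Compounds dissolved in DMSO at 2000 μg mL–1 stock. Fluconazole positive control, plus culture, media and vehicle controls. Run in duplicate; MIC in μg mL–1.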

[21] = tested on: Candida albicans; assay: Antifungal activity against fluconazole susceptible Candida albicans 0079gr by CLSI protocol based broth microdilution method; format: functional; how it was run: as §1
[22] = tested on: Candida albicans; assay: Inhibition of ABC efflux pumps in fluconazole susceptible Candida albicans 004gr assessed as reduction in energy-dependent rhodamine 6G efflux in presence of 0.1 M glucose after 25 mins by fluorescence assay relative to control; how it was run: as §2
[23] = tested on: Candida albicans; assay: Antifungal activity against fluconazole resistant Candida albicans A171 by CLSI protocol based broth microdilution method; format: functional; how it was run: as §4
[24] = tested on: Candida albicans; assay: Antifungal activity against fluconazole susceptible Candida albicans 002B1 in presence of fluconazole by CLSI protocol based broth microdilution method; format: functional
[25] = tested on: Candida albicans; assay: Inhibition of ABC efflux pumps in fluconazole susceptible Candida albicans 004B1 assessed as reduction in energy-dependent rhodamine 6G efflux in presence of 0.1 M glucose after 25 mins by fluorescence assay relative to control; how it was run: as §2
[26] = tested on: Candida albicans; assay: Antifungal activity against fluconazole resistant Candida albicans 167-2 by CLSI protocol based broth microdilution method; format: functional; how it was run: as §4
[27] = tested on: Candida albicans; assay: Antifungal activity against Candida albicans ATCC 90028 in presence of fluconazole by CLSI protocol based broth microdilution method; format: functional
[28] = tested on: Candida albicans; assay: Antifungal activity against fluconazole susceptible Candida albicans 003gr in presence of fluconazole by CLSI protocol based broth microdilution method; format: functional
[29] = tested on: Candida albicans; assay: Inhibition of ABC efflux pumps in fluconazole susceptible Candida albicans 002B1 assessed as reduction in energy-dependent rhodamine 6G efflux in presence of 0.1 M glucose after 25 mins […] relative to control
[30] = tested on: Candida albicans; assay: Antifungal activity against fluconazole susceptible Candida albicans 004gr by CLSI protocol based broth microdilution method; format: functional; how it was run: as §1
[31] = tested on: Candida albicans; assay: Down regulation of ERG11 gene expression in fluconazole resistant Candida albicans A171 at MIC after 2 hrs by qRT PCR analysis relative to control; format: functional
How it was run: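 Cells exposed 2 h to test agents at MIC. Total RNA isolated, cDNA synthesized, qPCR for ERG11 with ACT1 as endogenous control. Triplicate independent experiments, reported as mean ± standard deviation.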

[32] = tested on: Candida albicans; assay: Inhibition of ABC efflux pumps in fluconazole susceptible Candida albicans 0079gr assessed as reduction in energy-dependent rhodamine 6G efflux in presence of 0.1 M glucose after 25 mins by fluorescence assay relative to control; how it was run: as §2
[33] = tested on: Candida albicans; assay: Antifungal activity against fluconazole susceptible Candida albicans 004B1 in presence of fluconazole by CLSI protocol based broth microdilution method; format: functional

Row | Structure (SMILES) | MIC [1] | inhibition [2] | fractional inhibitory concentration index (FICI) [3] | inhibition (INH) [4] | inhibition [5] | inhibition [6] | MIC [8] | MIC [9] | fractional inhibitory concentration index (FICI) [10] | fractional inhibitory concentration index (FICI) [11] | MIC [12] | fractional inhibitory concentration index (FICI) [13] | inhibition [14] | fractional inhibitory concentration index (FICI) [15] | fractional inhibitory concentration index (FICI) [16] | inhibition [17] | inhibition (INH) [18] | MIC [19] | MIC [20] | MIC [21] | also measured
1 | S=C1NC(c2ccccc2)=CC(c2ccc(C3C=C(c4ccccc4)NC(=S)N3)cc2)N1 (centres undefined) | 0.125 to 1 µg/mL (≈ 0.275 to 2.2 µM) | 28% | 0.25 - 0.251 | 49 - 94% | 28% | 28% | 0.125 to 1 µg/mL (≈ 0.275 to 2.2 µM) | 0.125 to 1 µg/mL (≈ 0.275 to 2.2 µM) | 0.13 - 0.31 | 0.25 - 0.251 | 0.125 to 1 µg/mL (≈ 0.275 to 2.2 µM) | 0.25 - 0.251 | 28% | 0.13 - 0.31 | 0.127 | 28% | 66 - 99% | 0.125 to 1 µg/mL (≈ 0.275 to 2.2 µM) | 2 µg/mL (≈ 4.4 µM) | 0.125 to 1 µg/mL (≈ 0.275 to 2.2 µM) | fold change (FC) [7]: 1.5 - 13; inhibition [22]: 28%; MIC [23]: 2 µg/mL (≈ 4.4 µM); fractional inhibitory concentration index (FICI) [24]: 0.13 - 0.31; inhibition [25]: 28%; MIC [26]: 2 µg/mL (≈ 4.4 µM); fractional inhibitory concentration index (FICI) [27]: 0.13 - 0.31; fractional inhibitory concentration index (FICI) [28]: 0.13 - 0.31; inhibition [29]: 28%; MIC [30]: 0.125 to 1 µg/mL (≈ 0.275 to 2.2 µM); fold change (FC) [31]: 1.25 - 10; inhibition [32]: 28%; fractional inhibitory concentration index (FICI) [33]: 0.13 - 0.31
2 | c1ccc(-c2cc(-c3ccccc3)[nH]n2)cc1 | 16 to 62 µg/mL (≈ 72.6 to 281 µM) | < 20% | 0.625 - 1.5 | 49 - 94% | < 20% | < 20% | 16 to 62 µg/mL (≈ 72.6 to 281 µM) | 16 to 62 µg/mL (≈ 72.6 to 281 µM) | 0.63 - 2.5 | 0.625 - 1.5 | 16 to 62 µg/mL (≈ 72.6 to 281 µM) | 0.625 - 1.5 | < 20% | 0.63 - 2.5 | 0.63 - 2.5 | < 20% | 66 - 99% | 16 to 62 µg/mL (≈ 72.6 to 281 µM) | 62 to 125 µg/mL (≈ 281 to 567 µM) | 16 to 62 µg/mL (≈ 72.6 to 281 µM) | inhibition [22]: < 20%; MIC [23]: 62 to 125 µg/mL (≈ 281 to 567 µM); fractional inhibitory concentration index (FICI) [24]: 0.63 - 2.5; inhibition [25]: < 20%; MIC [26]: 62 to 125 µg/mL (≈ 281 to 567 µM); fractional inhibitory concentration index (FICI) [27]: 0.63 - 2.5; fractional inhibitory concentration index (FICI) [28]: 0.63 - 2.5; inhibition [29]: < 20%; MIC [30]: 16 to 62 µg/mL (≈ 72.6 to 281 µM); inhibition [32]: < 20%; fractional inhibitory concentration index (FICI) [33]: 0.63 - 2.5
